Results published in PMC5643981 (Chemical Science, 2017).
Marks after values point to notes of the source that are not given here.

What was measured:
[1] = tested on: Pseudomonas aeruginosa strain PAO1 biofilm; assay: Dispersal of preformed biofilm; type: cell-based
Outline: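 Biofilm formed 24 h at 37 °C, static, in 0.25% (w/v) nutrient broth no. 2 from washed overnight PAO1 (OD600 1) without compound. Wells washed twice with water, then given sterile-filtered test compound plus polymyxin B in the same broth for another 24 h at 37 °C, static. After two washes, stained with 0.5 mM WST-8 + 20 μM phenazine ethosulfate (2.5–3 h, 37 °C); supernatant A450 read.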

[2] = tested on: Pseudomonas aeruginosa strain PAO1 biofilm; assay: Biofilm inhibition; type: cell-based
Outline: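 PAO1 grown overnight in LB at 37 °C with 180 rpm shaking, washed in 0.25% (w/v) nutrient broth no. 2 and set to OD600 1. 20 μL goes into 180 μL of the same medium with sterile-filtered test compound and polymyxin B. Incubated humid, static, 24–25 h at 37 °C, washed twice with water. Viability read by 0.5 mM WST-8 + 20 μM phenazine ethosulfate (2.5–3 h, 37 °C), supernatant A450.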

Polymyxin B [Pmx]
Dispersal, Pmx with 29b ([1]; Measured with 8 μg mL^–1 of 29b in the presence of 1.5 μg mL^–1 of Pmx): 100% ^i | Dispersal, Pmx with 36b ([1]; Measured with 8 μg mL^–1 of 36b in the presence of 1.5 μg mL^–1 of Pmx): 100% ^i | MBIC of Pmx +0.5 μg mL^–1 36b ([2]; Pmx in the presence of 0.5 μg mL^–1 36b): 1.5 μg mL^–1 | MBIC of Pmx +1 μg mL^–1 29b ([2]; Pmx in the presence of 1 μg mL^–1 29b): 1.5 μg mL^–1
